PfHsp90 set2 – growth inhibition of PfHsp90-expressing yeast, primary screen, antimalarial PfHsp90 inhibitor project, S. cerevisiae, BacTiter-Glo luminescence, single point, set 2. hit rate 0.32% among 310,000. BacTiter-Glo ATP, 48 h; yeast lacking PDR1 and PDR3 efflux regulators. inhibition, % at 9.4 µM. AID 504621, 2011;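 active = every replicate shows inhibition above about 80%, whatever the replicate mean, limit read from the data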;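 also: 0% = DMSO neutral controls and 100% = 20 µM radicicol positive controls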
Arrestin-AP2 inh – inhibitors of beta-arrestin/AP2 binding, primary screen, biochemical, GPCR trafficking, flow cytometry. FITC-arrestin peptide / GST-AP2 beads; AP2 beta2 appendage carries R879A mutation. inhibition, % at 10 µM. hit rate 0.31% among 340,000;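 active = inhibition above a set limit, near 3 SD of compounds lacking own fluorescence, cut at about 54% in these data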;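 also: plate controls were DMSO wells for no effect and 5 µM unlabelled arrestin peptide for full effect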
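test system = AP2 appendage R879A on GSH beads | buffer or medium = PBS plus Tween 20 (0.05%) and BSA (0.1%) | incubation = 12 min plus 1 h, RT | detection = bead flow cytometry, FITC channel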
Rtt109 HAT inh – inhibitors of C. albicans Rtt109/Vps75 HAT, primary screen, biochemical, ThioGlo CoA-SH fluorescence, plate reader; hit rate 0.16% among 330,000; inhibition, % at 34.9 µM; purified Rtt109/Vps75, 4 h; Histone acetyltransferase RTT109 (Candida albicans (strain SC5314 / ATCC MYA-2876)), …; AID 540336, 2011;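 active = inhibition of at least 50% in every replicate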
Target sequence (Q5AAJ8 whole entry, looked up): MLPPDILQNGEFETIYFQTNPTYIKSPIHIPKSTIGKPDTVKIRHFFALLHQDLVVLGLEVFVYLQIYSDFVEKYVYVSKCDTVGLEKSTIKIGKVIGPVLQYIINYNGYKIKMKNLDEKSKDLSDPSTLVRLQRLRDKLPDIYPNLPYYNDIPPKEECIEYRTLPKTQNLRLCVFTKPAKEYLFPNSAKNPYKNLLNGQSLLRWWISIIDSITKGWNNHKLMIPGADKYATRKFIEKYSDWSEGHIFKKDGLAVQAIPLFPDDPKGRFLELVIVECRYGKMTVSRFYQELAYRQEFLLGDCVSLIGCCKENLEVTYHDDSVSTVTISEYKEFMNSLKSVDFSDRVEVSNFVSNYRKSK
HIV Env fusion – inhibitors of HIV-1 Env-driven cell-cell fusion, primary screen, HeLa-JRFL effector, CEM21 target cells, luciferase | inhibition, % at 12.3 µM | hit rate 1.1% among 360,000 | AID 651610, 2012;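 active = mean replicate inhibition score of at least 50 and every replicate individually at or above 50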;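 also: 0% = plate neutral controls and 100% = maraviroc near 300 nM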
N-glyco inh – increase of ERlucT glycosylation luciferase signal, primary screen, N-linked glycosylation inhibitor project, D54 ERlucT cells, luminescence, set 2. hit rate 0.23% among 360,000. reporter increase, % at 12.5 µM. D54 ERlucT glycosylation luciferase reporter, 24 h; percent of 100 nM tunicamycin response. AID 588692, 2011;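 active = mean luciferase reporter signal, scaled so untreated is 0 and the glycosylation-blocking control 100, at or above a set limit in every replicate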;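 also: luciferase carries N-glycosylation sites so blocking glycosylation raises the light; 0% = median of neutral control wells and 100% = median of 100 nM tunicamycin wells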
PAX8 inh HTS – inhibitors of PAX8-driven TPO luciferase reporter, primary screen, RMG-I cells, single concentration; SteadyGlo, 24 h; inhibition, % at 12.6 µM; hit rate 1.2% among 360,000; AID 652154, 2013;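 active = mean replicate inhibition at least 60% with every replicate also reaching 60%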;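 also: luciferase light reporting Pax8 driven TPO promoter activity; plate controls were median of neutral control wells for no effect and mitoxantrone controls for full effect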
* = called active by the depositor; x = no result given; ! = a repeat was not active; [ ] = remark or other dose. Only some compounds are listed: those with a hit (about 2.3% of all), similar ones and a draw of the others.

SMILES | PfHsp90 set2 | Arrestin-AP2 inh | Rtt109 HAT inh | HIV Env fusion | N-glyco inh | PAX8 inh HTS
CN(Cc1ccc(Cl)cc1Cl)C(=O)c1cccc(S(=O)(=O)N2CCN(c3ccccc3)CC2)c1 | -26 | -2 | -6 | 90* | -8 | 49
COc1ccc(-c2nnc(SCc3nnc(-c4ccccc4)o3)n2-c2ccccc2)cc1 | -18 | -1 | 20 | -19 | -4 | x
COc1ccc(NC(=O)Nc2ccc3c(c2)C(=O)N([C@H](C)CO)C[C@H](C)[C@H](CN(C)Cc2ccc(C(F)(F)F)cc2)OCCCC[C@H](C)O3)cc1 | x | x | x | 64*[16.7 µM] | x | 99*
N#CC1=C(S)N(c2ccccc2)C(c2cccs2)NC1=O (centres undefined) | 23 | -9 | 109* | x | 0 | x
CCCN(C)C[C@@H]1OCc2cn(nn2)CCCC(=O)N([C@H](C)CO)C[C@@H]1C | x | x | x | x | x | -6
CC(=O)Nc1ccc(S(=O)(=O)Nc2cccc3cccnc23)cc1 | -1 | -5 | 5 | -13 | 5 | 5
CCCCC[C@@H](C)N1C[C@H](COCc2ccccc2)Oc2cc(N3CC[C@@H](N(C)C)C3)ccc2S1(=O)=O | x | x | x | x | x | 84*
O=C(Cn1ncc(Cl)c(Cl)c1=O)N1CCN(S(=O)(=O)c2ccc3ccccc3c2)CC1 | -26 | 4 | -1 | -15 | -17 | 97*
O=C(Oc1c(Cl)cc(Cl)c2cccnc12)c1ccco1 | 129* | -1 | -7 | x | 25 | x
Cc1cc(C)n(-c2nnc(C)n2/N=C/c2ccco2)n1 | 18 | 5 | 6 | 8 | 0 | 7
CC(=O)N(C)C[C@@H]1Oc2ncc(-c3cccnc3)cc2C(=O)N([C@H](C)CO)C[C@@H]1C | x | x | x | -22[16.7 µM] | x | x
CCS(=O)(=O)N1Cc2ccccc2CC1C(=O)NCC12CC3CC(CC(C3)C1)C2 (centres undefined) | -23 | 0 | -3 | 86* | -1 | 2
Cc1ccc(-c2c[n+](Cc3ccc(Cl)c(Cl)c3)c3n2CCC3)cc1 | 1 | -6 | 7 | 18 | 7 | 80*
CCc1ccc(CNC(=O)CC2C(=O)NCCN2Cc2ccccc2F)nc1 (centres undefined) | 28 | -11 | -2 | 56* | 4 | -8
CC(C)C[C@H](NC(=O)c1[nH]cnc1C(=O)N[C@@H](Cc1ccccc1)C(=O)OCc1ccccc1)C(=O)OCc1ccccc1 | 15 | -11 | -2 | -15 | -1 | -4
C[C@@H]1CN([C@H](C)CO)C(=O)c2cccc(NC(=O)NC3CCCCC3)c2O[C@H]1CN(C)C | x | x | x | x | x | 1
CC[C@@]12C(=O)N(c3cccc(Br)c3)C(=O)N1[C@H](c1ccc(OC)cc1)[C@@H]1C(=O)N(C(C)(C)C)C(=O)[C@@H]12 | 9 | 16 | -5 | 96* | 1 | 17
Cc1oc(-c2ccccc2F)nc1CS(=O)(=O)CC(=O)N1CCN(c2ccccc2)CC1 | -27 | -2 | -6 | 60* | 2 | 30
COCC(=O)N1CCCCN2[C@H](CO)[C@H](c3ccc(-c4cccc(C)c4)cc3)[C@H]2C1 | x | x | x | x | x | -21
C[C@@H]1CN([C@H](C)CO)C(=O)c2cc(NC(=O)Nc3ccccc3)ccc2O[C@@H](C)CCCCO[C@@H]1CN(C)Cc1ccc(C(F)(F)F)cc1 | x | x | x | 58*[16.7 µM] | x | 80*
O=C(NCc1cccnc1)c1c[nH]c2cc3c(cc2c1=O)OCCO3 | x | -3 | 12 | 75* | -10 | x
N#C[C@@H]1[C@@H](c2ccccc2C2=CCCC2)[C@@H](CO)N1C(=O)NC1CCCC1 | x | x | x | -1[16.7 µM] | x | 11
C[C@@H]1CCCCO[C@H](CN(C)C(=O)Nc2ccc(C(F)(F)F)cc2)[C@H](C)CN([C@@H](C)CO)C(=O)c2cc(NS(=O)(=O)c3ccc(F)cc3)ccc2O1 | x | x | x | 3[16.7 µM] | x | 68*
Cc1ccc(S(=O)(=O)Nc2ccc3c(c2)C(=O)N([C@@H](C)CO)C[C@H](C)[C@@H](CN(C)C(=O)Nc2c(C)noc2C)OCCCC[C@H](C)O3)cc1 | x | x | x | -19[16.7 µM] | x | 0
